From ChEMBL document CHEMBL5058577, “EUbOPEN Chemogenomics Library 2 (Multiplex)” (2022)

System: HEK-293T
Assay: Multiplex assay against HEK293T
Type: toxicity, cell-based
Conditions: human
How it was run: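 Per cents of healthy-nucleus cells form the tubulin, mitochondrial-mass and membrane-permeability phenotype values. Live cells were stained at seeding with Hoechst33342, BioTracker Green Microtubule Cytoskeleton Dye, MitoTracker Red and Annexin V Alexa Fluor 680. After compound addition they were imaged on a CQ1 microscope at 37°C and 5% CO2, and CellPathfinder machine-learning gating split them into Hoechst high-intensity objects or normal cells, normal cells into healthy, pyknosed or fragmented nuclei, and pyknosed cells into mitotic or apoptotic.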

[1] = 12 h, 1 µM, compound concentration 1 uM, replicate 1
[2] = 12 h, 1 µM, compound concentration 1 uM, replicate 2
[3] = 12 h, 10 µM, compound concentration 10 uM, replicate 1
[4] = 12 h, 10 µM, compound concentration 10 uM, replicate 2
[5] = 24 h, 1 µM, compound concentration 1 uM, replicate 1
[6] = 24 h, 1 µM, compound concentration 1 uM, replicate 2
[7] = 24 h, 10 µM, compound concentration 10 uM, replicate 1
[8] = 24 h, 10 µM, compound concentration 10 uM, replicate 2
[9] = 48 h, 1 µM, compound concentration 1 uM, replicate 1
[10] = 48 h, 1 µM, compound concentration 1 uM, replicate 2
[11] = 48 h, 10 µM, compound concentration 10 uM, replicate 1
[12] = 48 h, 10 µM, compound concentration 10 uM, replicate 2

## COc1cc(C(=O)N2CC[C@@H](O)[C@@H](N)C2)cc2nc(-c3cc4ccccc4n3CC3CC3)n(C)c12.Cl
[1]
  Population Apoptotic (%): 48%
  Population Fragmented Nuclei (%): 6%
  Population Healthy Nuclei (%): 79%
  Population Hoechst High Intensity Objects (%): 10%
  Population Membrane Permeable-Phenotype (%): 0%
  Population Mitochondria Different-Phenotype (%): 56%
  Population Mitotic Cells (%): 51%
  Population Normal (%): 89%
  Population Pyknosed Nuclei (%): 13%
  Population Tubulin-Different-Phenotype (%): 52%
  Total Cell Count: 398
[2]
  Population Apoptotic (%): 70%
  Population Fragmented Nuclei (%): 2%
  Population Healthy Nuclei (%): 77%
  Population Hoechst High Intensity Objects (%): 15%
  Population Mitochondria Different-Phenotype (%): 71%
  Population Mitotic Cells (%): 29%
  Population Normal (%): 84%
  Population Pyknosed Nuclei (%): 20%
  Population Tubulin-Different-Phenotype (%): 37%
  Total Cell Count: 281
[3]
  Population Apoptotic (%): 71%
  Population Fragmented Nuclei (%): 5%
  Population Healthy Nuclei (%): 66%
  Population Hoechst High Intensity Objects (%): 21%
  Population Membrane Permeable-Phenotype (%): 0%
  Population Mitochondria Different-Phenotype (%): 90%
  Population Mitotic Cells (%): 28%
  Population Normal (%): 78%
  Population Pyknosed Nuclei (%): 28%
  Population Tubulin-Different-Phenotype (%): 79%
  Total Cell Count: 260
[4]
  Population Fragmented Nuclei (%): 4%
  Population Healthy Nuclei (%): 80%
  Population Hoechst High Intensity Objects (%): 18%
  Population Membrane Permeable-Phenotype (%): 2%
  Population Mitochondria Different-Phenotype (%): 88%
  Population Normal (%): 81%
  Population Pyknosed Nuclei (%): 15%
  Population Tubulin-Different-Phenotype (%): 72%
  Total Cell Count: 350
[5]
  Population Apoptotic (%): 42%
  Population Fragmented Nuclei (%): 9%
  Population Healthy Nuclei (%): 77%
  Population Hoechst High Intensity Objects (%): 6%
  Population Membrane Permeable-Phenotype (%): 0%
  Population Mitochondria Different-Phenotype (%): 42%
  Population Mitotic Cells (%): 57%
  Population Normal (%): 93%
  Population Pyknosed Nuclei (%): 13%
  Population Tubulin-Different-Phenotype (%): 33%
  Total Cell Count: 527
[6]
  Population Apoptotic (%): 60%
  Population Fragmented Nuclei (%): 7%
  Population Healthy Nuclei (%): 79%
  Population Hoechst High Intensity Objects (%): 12%
  Population Mitochondria Different-Phenotype (%): 64%
  Population Mitotic Cells (%): 39%
  Population Normal (%): 87%
  Population Pyknosed Nuclei (%): 12%
  Population Tubulin-Different-Phenotype (%): 30%
  Total Cell Count: 363
[7]
  Population Apoptotic (%): 58%
  Population Fragmented Nuclei (%): 8%
  Population Healthy Nuclei (%): 70%
  Population Hoechst High Intensity Objects (%): 18%
  Population Membrane Permeable-Phenotype (%): 0%
  Population Mitochondria Different-Phenotype (%): 94%
  Population Mitotic Cells (%): 41%
  Population Normal (%): 81%
  Population Pyknosed Nuclei (%): 20%
  Population Tubulin-Different-Phenotype (%): 78%
  Total Cell Count: 312
[8]
  Population Apoptotic (%): 65%
  Population Fragmented Nuclei (%): 6%
  Population Healthy Nuclei (%): 78%
  Population Hoechst High Intensity Objects (%): 21%
  Population Mitochondria Different-Phenotype (%): 92%
  Population Mitotic Cells (%): 34%
  Population Normal (%): 78%
  Population Pyknosed Nuclei (%): 15%
  Population Tubulin-Different-Phenotype (%): 74%
  Total Cell Count: 411
[9]
  Population Apoptotic (%): 24%
  Population Fragmented Nuclei (%): 9%
  Population Healthy Nuclei (%): 79%
  Population Hoechst High Intensity Objects (%): 5%
  Population Membrane Permeable-Phenotype (%): 0%
  Population Mitochondria Different-Phenotype (%): 37%
  Population Mitotic Cells (%): 75%
  Population Normal (%): 94%
  Population Pyknosed Nuclei (%): 10%
  Population Tubulin-Different-Phenotype (%): 28%
  Total Cell Count: 816
[10]
  Population Apoptotic (%): 64%
  Population Healthy Nuclei (%): 80%
  Population Hoechst High Intensity Objects (%): 7%
  Population Mitochondria Different-Phenotype (%): 48%
  Population Mitotic Cells (%): 36%
  Population Normal (%): 92%
  Population Tubulin-Different-Phenotype (%): 22%
  Total Cell Count: 520
[11]
  Population Apoptotic (%): 76%
  Population Fragmented Nuclei (%): 13%
  Population Healthy Nuclei (%): 68%
  Population Hoechst High Intensity Objects (%): 18%
  Population Membrane Permeable-Phenotype (%): 0%
  Population Mitochondria Different-Phenotype (%): 89%
  Population Mitotic Cells (%): 23%
  Population Normal (%): 81%
  Population Pyknosed Nuclei (%): 17%
  Population Tubulin-Different-Phenotype (%): 81%
  Total Cell Count: 386
[12]
  Population Healthy Nuclei (%): 75%
  Population Hoechst High Intensity Objects (%): 23%
  Population Mitochondria Different-Phenotype (%): 87%
  Population Normal (%): 76%
  Population Pyknosed Nuclei (%): 10%
  Population Tubulin-Different-Phenotype (%): 74%
  Total Cell Count: 467

## N[C@](CC1c2ccccc2Oc2ccccc21)(C(=O)O)[C@H]1C[C@@H]1C(=O)O
[1]
  Population Apoptotic (%): 38%
  Population Fragmented Nuclei (%): 6%
  Population Healthy Nuclei (%): 83%
  Population Hoechst High Intensity Objects (%): 7%
  Population Membrane Permeable-Phenotype (%): 0%
  Population Mitochondria Different-Phenotype (%): 43%
  Population Mitotic Cells (%): 61%
  Population Normal (%): 92%
  Population Pyknosed Nuclei (%): 10%
  Population Tubulin-Different-Phenotype (%): 27%
  Total Cell Count: 447
[2]
  Population Apoptotic (%): 54%
  Population Fragmented Nuclei (%): 7%
  Population Healthy Nuclei (%): 79%
  Population Hoechst High Intensity Objects (%): 5%
  Population Mitochondria Different-Phenotype (%): 58%
  Population Mitotic Cells (%): 45%
  Population Normal (%): 94%
  Population Pyknosed Nuclei (%): 12%
  Population Tubulin-Different-Phenotype (%): 25%
  Total Cell Count: 270
[3]
  Population Apoptotic (%): 32%
  Population Fragmented Nuclei (%): 9%
  Population Healthy Nuclei (%): 78%
  Population Hoechst High Intensity Objects (%): 8%
  Population Membrane Permeable-Phenotype (%): 0%
  Population Mitochondria Different-Phenotype (%): 40%
  Population Mitotic Cells (%): 67%
  Population Normal (%): 91%
  Population Pyknosed Nuclei (%): 12%
  Population Tubulin-Different-Phenotype (%): 23%
  Total Cell Count: 381
[4]
  Population Fragmented Nuclei (%): 4%
  Population Healthy Nuclei (%): 81%
  Population Hoechst High Intensity Objects (%): 7%
  Population Mitochondria Different-Phenotype (%): 66%
  Population Normal (%): 92%
  Population Pyknosed Nuclei (%): 13%
  Population Tubulin-Different-Phenotype (%): 31%
  Total Cell Count: 382
[5]
  Population Apoptotic (%): 21%
  Population Fragmented Nuclei (%): 8%
  Population Healthy Nuclei (%): 81%
  Population Hoechst High Intensity Objects (%): 3%
  Population Membrane Permeable-Phenotype (%): 1%
  Population Mitochondria Different-Phenotype (%): 24%
  Population Mitotic Cells (%): 78%
  Population Normal (%): 96%
  Population Pyknosed Nuclei (%): 10%
  Population Tubulin-Different-Phenotype (%): 15%
  Total Cell Count: 629
[6]
  Population Apoptotic (%): 38%
  Population Fragmented Nuclei (%): 9%
  Population Healthy Nuclei (%): 84%
  Population Hoechst High Intensity Objects (%): 5%
  Population Membrane Permeable-Phenotype (%): 0%
  Population Mitochondria Different-Phenotype (%): 30%
  Population Mitotic Cells (%): 61%
  Population Normal (%): 94%
  Population Pyknosed Nuclei (%): 6%
  Population Tubulin-Different-Phenotype (%): 16%
  Total Cell Count: 368
[7]
  Population Apoptotic (%): 29%
  Population Fragmented Nuclei (%): 10%
  Population Healthy Nuclei (%): 79%
  Population Hoechst High Intensity Objects (%): 5%
  Population Membrane Permeable-Phenotype (%): 0%
  Population Mitochondria Different-Phenotype (%): 30%
  Population Mitotic Cells (%): 70%
  Population Normal (%): 94%
  Population Pyknosed Nuclei (%): 10%
  Population Tubulin-Different-Phenotype (%): 17%
  Total Cell Count: 510
[8]
  Population Apoptotic (%): 40%
  Population Fragmented Nuclei (%): 6%
  Population Healthy Nuclei (%): 82%
  Population Mitochondria Different-Phenotype (%): 41%
  Population Mitotic Cells (%): 59%
  Population Pyknosed Nuclei (%): 11%
  Population Tubulin-Different-Phenotype (%): 16%
  Total Cell Count: 471
[9]
  Population Apoptotic (%): 12%
  Population Fragmented Nuclei (%): 11%
  Population Healthy Nuclei (%): 80%
  Population Hoechst High Intensity Objects (%): 2%
  Population Membrane Permeable-Phenotype (%): 2%
  Population Mitochondria Different-Phenotype (%): 15%
  Population Mitotic Cells (%): 87%
  Population Normal (%): 97%
  Population Pyknosed Nuclei (%): 7%
  Population Tubulin-Different-Phenotype (%): 13%
  Total Cell Count: 1040
[10]
  Population Apoptotic (%): 17%
  Population Fragmented Nuclei (%): 12%
  Population Healthy Nuclei (%): 81%
  Population Hoechst High Intensity Objects (%): 1%
  Population Membrane Permeable-Phenotype (%): 0%
  Population Mitochondria Different-Phenotype (%): 17%
  Population Mitotic Cells (%): 82%
  Population Normal (%): 98%
  Population Pyknosed Nuclei (%): 6%
  Population Tubulin-Different-Phenotype (%): 10%
  Total Cell Count: 654
[11]
  Population Apoptotic (%): 28%
  Population Fragmented Nuclei (%): 13%
  Population Healthy Nuclei (%): 78%
  Population Hoechst High Intensity Objects (%): 2%
  Population Membrane Permeable-Phenotype (%): 0%
  Population Mitochondria Different-Phenotype (%): 17%
  Population Mitotic Cells (%): 71%
  Population Normal (%): 97%
  Population Pyknosed Nuclei (%): 8%
  Population Tubulin-Different-Phenotype (%): 8%
  Total Cell Count: 789
[12]
  Population Apoptotic (%): 42%
  Population Healthy Nuclei (%): 80%
  Population Hoechst High Intensity Objects (%): 4%
  Population Mitochondria Different-Phenotype (%): 25%
  Population Mitotic Cells (%): 57%
  Population Normal (%): 95%
  Population Pyknosed Nuclei (%): 6%
  Population Tubulin-Different-Phenotype (%): 12%
  Total Cell Count: 687
